The source of these data is ChEMBL document CHEMBL1134385, “Flexible estrogen receptor modulators: design, synthesis, and antagonistic effects in human MCF-7 breast cancer cells” (J Med Chem, 2001).

One test deals with Estrogen receptor (Homo sapiens, UniProt Q92731+P03372). Put plainly: Binding affinity for estrogen receptor. Type of test: protein assay.
The test system of the next test is MCF7. Nature of the test: Antiproliferative activity against Human MCF-7 Breast cancer cell line in vitro. Type of test: functional, cell-based. The gist of the method:
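MCF-7 cells grown in Eagle's MEM with 10% fetal calf serum and 1% nonessential amino acids, 5% CO2. Seeded at 1.5×10^4 per well, 24 h at 37 °C, then dosed from ethanol stocks over 1 nM-100 μM (vehicle 1% v/v) for 72 h. MTT at 1 mg/mL final, 2 h in the dark, DMSO solubilization, A570. Viability relative to vehicle control; IC50 from triplicate means.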

pIC50: −log10 of the molar value.

One may read the Ki as the equilibrium dissociation constant of an inhibitor or competing ligand from its target. In general, pIC50 refers to −log10 of the IC50, conventionally taken in molar units.

Turning to `CC/C(=C(\Cc1ccccc1)c1ccc(OCN(C)C)cc1)c1ccccc1`, the Ki on Estrogen receptor was found to be 0.503 µM. In addition, in the test with MCF7, the pIC50 was 4.66.
